The results in this text go back to ChEMBL document CHEMBL1142544 (J Med Chem, 2008).

Molecules are shown by their SMILES. Activity calls are given as the source filed them. The rule behind the calls is not given here.

A short description of data set [1]: Stimulation of human Vgamma9Vdelta2 T lymphocytes assessed as gamma delta expansion factor after 7 days. Type of data set: functional.
For data set [2], the target named is T1, Farnesyl pyrophosphate synthase (Homo sapiens, UniProt P14324).
T1 sequence (P14324 whole entry): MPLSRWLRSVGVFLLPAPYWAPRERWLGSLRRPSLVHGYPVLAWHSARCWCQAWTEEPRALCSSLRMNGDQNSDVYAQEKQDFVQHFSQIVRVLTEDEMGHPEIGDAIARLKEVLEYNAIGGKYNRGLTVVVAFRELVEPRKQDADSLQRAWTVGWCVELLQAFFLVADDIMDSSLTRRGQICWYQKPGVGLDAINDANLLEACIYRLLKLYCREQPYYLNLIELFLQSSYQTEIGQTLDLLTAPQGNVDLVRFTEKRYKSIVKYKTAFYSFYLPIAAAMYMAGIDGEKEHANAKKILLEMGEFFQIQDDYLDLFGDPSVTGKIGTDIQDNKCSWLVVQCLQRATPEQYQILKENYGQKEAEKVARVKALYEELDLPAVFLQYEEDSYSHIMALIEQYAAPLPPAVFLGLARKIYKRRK
As to the kind of experiment: Inhibition of human FPP synthase expressed in Escherichia coli BL21 (DE3).

The next data set deals with HuT78. Kind of data set: Induction of apoptosis in human HUT78 cells at 100 uM by flow cytometry. Type of data set: functional. The gist of the method:
(§1)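 Tumor cells were exposed to 100 µM compound. Cells (1 × 10⁶) were washed in PBS, pelleted at 200g for 5 min, and stained with FITC-annexin V plus propidium iodide for 15 min at 20 °C. The percentage of annexin-V-positive cells was measured by flow cytometry.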
(In flow cytometry, cells or beads pass a laser one at a time.)

The test system of data set [3] is K562. Kind of data set: Induction of apoptosis in human K-562 cells expressing Bcr-Abl at 100 uM by flow cytometry. Type of data set: functional. The gist of the method: as §1
The subject of the next data set is CCRF-CEM. As to the kind of experiment: Induction of apoptosis in human CCRF-CEM cells at 100 uM by flow cytometry. Type of data set: functional. Put shortly:
as §1

Data set [4] can be described thus: Induction of apoptosis in human CEM-VBL300 cells expressing p-glycoprotein at 100 uM by flow cytometry. The class given is functional. The gist of the method:
as §1

The subject of data set [5] is BT-549. Kind of data set: Antitumor activity against human BT-549 cells xenografted SCID mouse assessed as survival time prolongation at 2 ug, ip. The class given is functional, cell-based. Put shortly:
(§2)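 SCID mice were conditioned by irradiation and anti-asialo-GM1 monoclonal antibody. On day 0 they received a single ip injection of BT549 breast cancer cells (2 × 10⁶/mouse). Drug was given ip (2 µg or 5 µg) with the tumor cells, alone or with ip human rIL-2 (300 ng). Where indicated, purified human γδ T cells (2 × 10⁷/mouse) were added. Cells and drug were reinjected every 15 days, with IL-2 on the same day and days 3 and 6 after. Read-out was mean survival time in days.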

For data set [6], the system named is BT-549. Kind of data set: Antitumor activity against human BT-549 cells xenografted SCID mouse co-transfected with human gamma delta T lymphocytes assessed as survival time prolongation at 5 ug, ip. The class given is functional, cell-based. Put shortly: as §2
(In general: In xenograft studies the graft and the host belong to different species.)

Data set [7] relates to BT-549. Kind of data set: Antitumor activity against human BT-549 cells xenografted SCID mouse co-transfected with human gamma delta T lymphocytes assessed as survival time prolongation at 2 ug, ip coadministered with human recombinant IL2. Type of data set: functional, organism-based. Put shortly: as §2
Data set [8] has as its system BT-549. As to the kind of experiment: Antitumor activity against human BT-549 cells xenografted SCID mouse co-transfected with human gamma delta T lymphocytes assessed as survival time prolongation at 5 ug, ip coadministered with human recombinant IL2. Type of data set: functional, organism-based. Put shortly: as §2
The subject of data set [9] is K562. As to the kind of experiment: Induction of apoptosis in human K-562 cells expressing Bcr-Abl at <50 uM by flow cytometry. Type of data set: functional, cell-based.
Data set [10] in a line: Cytotoxicity against human CFU-GM cells at 100 uM after 7 days.
Data set [11] concerns BT-549. As to the kind of experiment: Antitumor activity against human BT-549 cells xenografted SCID mouse assessed as survival time prolongation at 2 ug, ip.
Data set [12] deals with BT-549. As to the kind of experiment: Antitumor activity against human BT-549 cells xenografted SCID mouse co-transfected with human gamma delta T lymphocytes assessed as survival time prolongation at 2 ug, ip. Type of data set: functional, cell-based. The gist of the method: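 SCID mice conditioned by irradiation plus anti-asialo-GM1 antibody; day 0 single i.p. BT549 (2 × 10⁶/mouse) with concomitant i.p. drug (2 µg), ± rIL-2 (300 ng), plus highly purified human γδ T cells (2 × 10⁷/mouse). γδ T cells and drug re-injected every 15 days; rIL-2 the same day and 3 and 6 days after each. Read-out: mean survival time (days).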

Regarding `O=P(O)(O)C(Cn1cnc2cncnc21)P(=O)(O)O`, the Activity in [1] is 0.2 µM. Besides, in data set [2], 388 nM corresponded to half-maximal inhibition (IC50).
In the case of `O.O=P(O)(O)C(O)(Cn1ccnc1)P(=O)(O)O` [ZOLEDRONIC ACID], the Activity in [1] is 0.1 µM; with HuT78 it was 24%; in the data set on K562 [3], 16%; in the data set with CCRF-CEM, 20%; in data set [4] it was 22%; in data set [10], 18%. The result in the data set on BT-549 [5], in the data set on BT-549 [6], with K562 [9] and in the data set with BT-549 [11] was inactive. Also, the result with BT-549 [7] and with BT-549 [8] was Active.
With `O=P(O)(O)C(Cn1ccnc1)P(=O)(O)O`, the Activity in data set [1] amounted to 0.001 µM; in the data set on HuT78, 40%; with K562 [3], 15%; with CCRF-CEM, 22%; in data set [4], 37%; in data set [10] it was 15%. Also, the result with BT-549 [5], in the data set on K562 [9] and in the data set with BT-549 [11] was inactive. In addition, in the data set on BT-549 [12], the outcome was Active.
Consider `O=P(O)(O)C(Cn1cnc2c(Cl)ncnc21)P(=O)(O)O`, for which, in [1], the Activity is 0.1 µM. In [2], this molecule had a half-maximal inhibitory concentration (IC50) of 883 nM.
`O=P(O)(O)C(CSc1ncc[nH]1)P(=O)(O)O`: the Activity in [1] was above 10 µM. For the same molecule, in data set [2], the midpoint of inhibition, the IC50, lay at 28.1 nM.
For `O=P(O)(O)C(Cn1cccn1)P(=O)(O)O` the same measures were above 10 µM and 3070 nM.
For `O=P(O)(O)C(Cn1cnc2ccccc21)P(=O)(O)O` the same measures were 1 µM and 16.1 nM.

A word on the IC50: it is the concentration that inhibits the measured activity by half. A low value points to greater potency.
